Measurements gathered from unrelated publications.
Each line is one published result; the experiments were not run side by side.
Target: Focal adhesion kinase 1 (PTK2, Homo sapiens, UniProt Q05397)

SMILES	test	setting	measurement	value
CNCc1ccccc1-c1csc([C@@H](C)Nc2nc(C)nc3cc(OC)c(OC)cc23)c1	cell-free assay, competition with immobilised ligand	1 µM	remaining binding	86%
Cc1sc(C(=O)NC2COC2)cc1-n1cc(NC(=O)Nc2c(F)cccc2Cl)cn1	enzyme activity, inhibitor	10 µM	remaining activity	104%
O=S(=O)(NC1CCC(c2cc(F)ccc2F)(S(=O)(=O)c2ccc(Cl)cc2)CC1)C(F)(F)F (centres unmarked)	cell-free assay, competition with immobilised ligand	1 µM	remaining binding	90%
Cc1cnn2ncc(-c3ccnc(N(C)C)n3)c2c1	cell-free assay	1 µM	remaining signal	92%
CCCS(=O)(=O)Nc1ccc(F)c(C(=O)c2c[nH]c3ncc(-c4ccc(Cl)cc4)cc23)c1F	enzyme activity, inhibitor	1 µM	inhibition	< 10%
Cc1[nH]c(/C=C2\C(=O)Nc3ccc(F)cc32)c(C)c1C(=O)N[C@H]1CCN(C(=O)N(C)C)C1	enzyme activity, inhibitor	1 µM	remaining activity	27%
CNC(=O)c1cc(Oc2ccc(NC(=O)Nc3ccc(Cl)c(C(F)(F)F)c3)cc2)ccn1	cell-free assay	0.5 µM	remaining signal	102%
CC(=O)N1CCC(c2ccc(C(=O)NC(=N)N)cc2C(F)(F)F)CC1	cell-free assay, competition with immobilised ligand	1 µM	remaining binding	100%
N#CCCc1ccc2c(c1)-c1[nH]c3ccc([N+](=O)[O-])cc3c1CC(=O)N2	cell-free assay	0.5 µM	remaining signal	82.2%
COc1ccnn2ncc(-c3ccnc(N(C)C)n3)c12	cell-free assay	1 µM	remaining signal	100%
C[C@@H]1CN(c2cc(-c3nn(C)c4ccc(OC5(C)CC5)cc34)ncn2)C[C@H](C)O1	cell-free assay, competition with immobilised ligand	1 µM	remaining binding	95%
COc1cc2nccc(Oc3ccc(NC(=O)c4c5n(n(-c6ccc(F)cc6)c4=O)CCCC5)cc3)c2cc1OC	enzyme activity, inhibitor	0.1 µM	inhibition	-10%
Oc1cccc(-c2nc(N3CCOCC3)c3oc4ncccc4c3n2)c1	cell-free assay	0.5 µM	remaining signal	93.5%
Cc1ccc(Nc2nccc(N(C)c3ccc4c(C)n(C)nc4c3)n2)cc1S(N)(=O)=O	enzyme activity, inhibitor	0.3 µM	inhibition	4%
Cc1cnc(NC2CCOCC2)nc1-n1cnc(C(=O)NC(CN)c2cc(F)cc(Cl)c2)c1 (centres unmarked)	enzyme activity, inhibitor, radiometric	1 µM	remaining activity	102%
CN(c1nccc(-c2cnn3ncccc23)n1)C1CC1	cell-free assay	1 µM	remaining signal	100%
O=C(CSc1nc2nccnc2c(=O)n1CCc1ccccc1)Nc1nccs1	enzyme activity, inhibitor	10 µM	inhibition	6%
CC1=C(C#N)C(c2ccc3c(c2)c(NC(=O)c2ccccc2C)nn3C)C(C#N)=C(C)N1	cell-free assay, competition with immobilised ligand	1 µM	remaining binding	94%
Cc1ccc(NC(=O)c2ccc(CN3CCN(C)CC3)cc2)cc1Nc1nccc(-c2cncc(-c3oncc3C)c2)n1	enzyme activity, inhibitor	0.5 µM	remaining activity	≤ 50%
COc1cc2ncnc(Nc3ccc(Oc4ccccc4)cc3C)c2cc1OC	enzyme activity, inhibitor	1 µM	inhibition	5%
CC(C)(C)c1nc(-c2cccc(NS(=O)(=O)c3c(F)cccc3F)c2F)c(-c2ccnc(N)n2)s1	enzyme activity, inhibitor, radiometric	1 µM	remaining activity	89%
O=c1nc(-c2ccccn2)sc2ccccc12	binding, competition with immobilised ligand	1 µM	remaining binding	90%
CN1CC(Oc2cnc(C#N)cc2-c2ccn3nc(NC(=O)C4CC4)cc3c2)C1	enzyme activity, inhibitor	1 µM	inhibition	1%
CCS(=O)(=O)c1cc2cc(C[C@](O)(CC(C)(C)c3ccc(F)cc3C(N)=O)C(F)(F)F)[nH]c2cn1	cell-free assay, competition with immobilised ligand	1 µM	remaining binding	97%
CC(C)(O)[C@H]1CC[C@H](Nc2ccc3ncc(-c4cccc(C(F)(F)F)c4)n3n2)CC1	enzyme activity, inhibitor	1 µM	remaining activity	83.5%
COc1cc(Cl)c(C(=O)N[C@@H](CN[C@H]2CC[C@@H](N)CC2)Cc2ccc(C#N)cc2)cc1-c1ccc(CN[C@H](C)c2ccc(C)cc2)o1	enzyme activity, inhibitor	1 µM	remaining activity	100%
COc1cc(-c2cc(-c3ccc(N4CCNCC4)cc3)cnc2C)cc(OC)c1OC	enzyme activity, inhibitor	1 µM	inhibition	16%
Nc1ncnc2occ(-c3ccc(NC(=O)Nc4cc(C(F)(F)F)ccc4F)cc3)c12	cell-free assay, inhibitor	20 µM	remaining signal	0.1%
C[C@H](c1ccnc(Nc2nc3ccc(-c4cc(N(C)C)ncn4)cc3[nH]2)c1)N1CCN(C(=O)CC(F)(F)F)CC1	cell-free assay, competition with immobilised ligand	0.1 µM	remaining binding	100%
